# The list is not random: actives were taken first. Their share in the collection is about 4.3%.
# PREPL inhibitor – inhibits the human prolyl oligopeptidase-like enzyme | 320,000 tested, 0.68% active | Q4J6C6 | recombinant PREPL, fluorescence polarization activity-based probe | AID 2751 | inhibition, % at 5.96 µM; in the data active means inhibition above about 43%;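 further: 0% = enzyme with DMSO and 100% = wells lacking enzyme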
# ALR H2O2 inh – inhibitors of human sulfhydryl oxidase ALR; P55789; purified ALR, DTT oxidation, H2O2 HRP-luminol luminescence; inhibition, % (concentration not given with the values); 290,000 tested, 3.8% active; AID 485317;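 active means mean replicate inhibition above about 79%, with every replicate also reaching it, limit read from the data; inconclusive means only one of the two criteria met; inactive means mean below limit and not every replicate reaching it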
# RBBP9 inhibitor – blocks human serine hydrolase RBBP9; O75884; recombinant RBBP9, FP-Rh probe fluorescence polarization; inhibition, % at 7.94 µM; 220,000 tested, 0.2% active;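 active means inhibition above the campaign mean of all tested compounds plus 3 SD, cut at about 14% in these data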;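 further: plate controls were DMSO wells with RBBP9 for no effect and wells lacking RBBP9 protein for full effect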
#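 Test system: recombinant human RBBP9. Quantity: 2.5 µM RBBP9 dispensing solution, before mixing. Detection: FP readout at 525/598 nm. Reagent: Serine-hydrolase probe FP-Rh, 375 nM pre-mixing. Measure: % inhibition. Control set: DMSO-treated enzyme wells and wells lacking RBBP9. Buffer or medium: Tris-NaCl-Pluronic buffer, pH 8.0. Times: preincubation 30 min plus labeling 45 min at 25 °C.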
# UBC13 inh – human UBC13 polyubiquitination inhibition | AID 485273 | inhibition, % at 20 µM | UBC13 polyubiquitin chain formation, TR-FRET | 330,000 tested, 0.47% active; in the data active means inhibition above about 45%, passing the limit was not always enough; inconclusive means no clear call, values can overlap the other calls
# UBC9 SUMO inh – SUMOylation inhibition. P63279. HTRF SUMOylation assay, SAE1/SAE2 + UBC9, in vitro. inhibition, % at 35 µM. 290,000 tested, 0.36% active; in the data active means inhibition above about 50%, passing the limit was not always enough; inconclusive means no clear call, values can overlap the other calls
# Rin1-Abl PPI inh – blocks binding of human Rin1 to Abl. TR-FRET Rin1/Abl binding, biochemical. inhibition, % at 7.35 µM. 360,000 tested, 0.4% active. AID 588664; in the data active means inhibition above about 5%, passing the limit was not always enough
# Target sequence (P00519 whole entry, looked up): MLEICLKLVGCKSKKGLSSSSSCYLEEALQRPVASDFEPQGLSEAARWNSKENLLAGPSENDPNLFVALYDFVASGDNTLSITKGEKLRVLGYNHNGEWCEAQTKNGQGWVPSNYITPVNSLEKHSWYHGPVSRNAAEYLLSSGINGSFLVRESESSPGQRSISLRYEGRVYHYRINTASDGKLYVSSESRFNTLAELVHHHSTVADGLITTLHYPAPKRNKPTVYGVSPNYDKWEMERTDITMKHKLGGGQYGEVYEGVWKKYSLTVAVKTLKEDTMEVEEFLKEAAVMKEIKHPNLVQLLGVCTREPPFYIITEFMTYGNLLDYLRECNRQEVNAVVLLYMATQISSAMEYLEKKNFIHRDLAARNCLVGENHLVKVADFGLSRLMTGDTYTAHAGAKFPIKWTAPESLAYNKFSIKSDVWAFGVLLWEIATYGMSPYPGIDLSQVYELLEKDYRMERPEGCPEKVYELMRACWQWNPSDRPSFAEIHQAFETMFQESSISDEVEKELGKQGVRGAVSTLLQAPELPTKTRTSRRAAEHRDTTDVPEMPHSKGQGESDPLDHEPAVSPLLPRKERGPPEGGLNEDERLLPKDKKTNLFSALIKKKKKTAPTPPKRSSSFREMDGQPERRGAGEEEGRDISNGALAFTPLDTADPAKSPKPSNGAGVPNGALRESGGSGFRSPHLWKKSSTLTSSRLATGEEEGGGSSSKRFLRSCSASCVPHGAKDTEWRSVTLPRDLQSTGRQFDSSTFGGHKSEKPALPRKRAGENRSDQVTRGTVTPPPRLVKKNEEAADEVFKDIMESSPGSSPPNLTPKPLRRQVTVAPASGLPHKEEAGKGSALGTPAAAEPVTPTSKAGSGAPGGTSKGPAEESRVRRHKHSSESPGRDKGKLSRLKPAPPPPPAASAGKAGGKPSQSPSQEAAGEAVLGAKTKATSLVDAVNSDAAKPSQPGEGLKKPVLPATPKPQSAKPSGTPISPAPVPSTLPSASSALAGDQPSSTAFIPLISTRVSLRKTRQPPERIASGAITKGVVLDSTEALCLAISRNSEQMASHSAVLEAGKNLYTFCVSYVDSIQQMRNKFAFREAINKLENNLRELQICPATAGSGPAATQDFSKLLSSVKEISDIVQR
# Target sequence (Q13671 whole entry, looked up): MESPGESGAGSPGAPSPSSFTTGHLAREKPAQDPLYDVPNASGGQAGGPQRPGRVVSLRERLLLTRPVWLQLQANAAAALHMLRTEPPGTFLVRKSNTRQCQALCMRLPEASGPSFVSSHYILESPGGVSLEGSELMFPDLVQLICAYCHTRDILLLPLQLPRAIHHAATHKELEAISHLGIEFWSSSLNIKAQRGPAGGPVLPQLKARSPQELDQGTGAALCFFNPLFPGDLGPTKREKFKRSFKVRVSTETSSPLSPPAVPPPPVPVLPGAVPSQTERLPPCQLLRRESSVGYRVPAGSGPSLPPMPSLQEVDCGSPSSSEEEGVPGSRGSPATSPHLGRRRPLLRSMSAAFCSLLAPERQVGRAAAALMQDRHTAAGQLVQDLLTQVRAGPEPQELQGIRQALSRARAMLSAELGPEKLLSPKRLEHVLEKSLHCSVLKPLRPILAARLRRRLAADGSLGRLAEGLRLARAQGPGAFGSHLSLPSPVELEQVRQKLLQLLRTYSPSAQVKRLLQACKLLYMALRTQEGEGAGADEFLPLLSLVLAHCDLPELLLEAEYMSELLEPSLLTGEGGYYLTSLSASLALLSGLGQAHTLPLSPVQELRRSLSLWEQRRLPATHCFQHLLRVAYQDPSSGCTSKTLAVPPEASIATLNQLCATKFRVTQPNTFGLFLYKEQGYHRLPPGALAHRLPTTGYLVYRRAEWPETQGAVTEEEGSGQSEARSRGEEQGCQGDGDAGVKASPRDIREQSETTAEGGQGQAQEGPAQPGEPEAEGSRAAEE
# Casp3 counter – counter-screen for UBC13 inhibitors: human caspase-3 inhibition; shares compounds with UBC13 inh; Recombinant caspase-3, Caspase-Glo 3/7 luminescence, 60 min; inhibition, % at 20 µM; 1,400 tested, 4% active; AID 488856;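 active means mean inhibition across replicates above about 26%, limit read from the data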;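 further: plate controls were DMSO with caspase-3 for no effect and DMSO wells lacking enzyme for full effect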
# UBC13 confirm – confirmation of human UBC13 polyubiquitin inhibitors; shares compounds with UBC13 inh; UBC13 polyubiquitination, TR-FRET, biochemical; inhibition, % at 10 µM; 1,400 tested, 68% active; AID 488859; in the data active means inhibition above about 45%; inconclusive means no clear call, values can overlap the other calls
# Active calls of the source: *; i = inactive; ? = inconclusive; / = no result given.
SMILES,PREPL inhibitor,ALR H2O2 inh,RBBP9 inhibitor,UBC13 inh,UBC9 SUMO inh,Rin1-Abl PPI inh,Casp3 counter,UBC13 confirm
CCCCCCCCCCOC(=O)Cn1c(COc2cccc(C)c2)[n+](C)c2ccccc21,-47.9,-42.2,/,51.5*,19.8,-1.1,3.9,67.8*
Cc1cc(=O)n2[nH]c(N)c(N=Nc3ccccc3)c2n1,12.8,30.8,-8.2,/,75.0,-9.8,/,/
NS(=O)(=O)c1ccc(CCNC(=O)CCCCCn2c(=S)[nH]c3ccc(Br)cc3c2=O)cc1,-4.3,1.2,-35.3,?,0.6,-3.1,/,/
CC(=O)c1cccc(NC(=O)COC(=O)c2cccs2)c1,1.1,-2.0,1.0,3.7,9.2,-1.9,/,/
CCc1ccc2nc(N(CCCN(C)C)C(=O)c3ccc(S(=O)(=O)N4CCc5ccccc5C4)cc3)sc2c1,-8.1,-12.1,/,87.4*,-2.1,2.4,-0.9,113.6*
CCSc1ccccc1C(=O)N1CCN(Cc2ccc3c(c2)OCO3)CC1,14.2,5.1,6.9,99.1*,-25.0,-1.6,-0.8,9.1
COc1ccc(CN2CCNC(=O)C2CC(=O)N(C)Cc2ccon2)c(F)c1 (centres undefined),-0.3,-23.9,/,-11.0,12.0,0.5,/,/
CCOc1cc(CNCCc2ccc(S(N)(=O)=O)cc2)ccc1OCc1ccc(Cl)cc1,17.1,-13.7,0.8,58.5*,4.0,0.6,8.1,65.8*
COC(=O)c1c(-c2ccc(OC)cc2)oc2ccc(-c3cc(OC)c(OC)c(OC)c3)cc12,5.7,0.0,/,52.5*,/,-3.9,-1.0,?
CCC(C)Sc1ccc(-c2nc3cc(C)ccn3c2NC2CCCCC2)cc1 (centres undefined),16.9,/,/,37.8,/,1.9,/,/
Cc1ccc2nc(N(CCCN(C)C)C(=O)c3ccc4c(c3)CCCC4)sc2c1,-11.2,-12.8,-10.8,66.2*,-9.0,-2.1,0.0,68.6*
CCn1c(=O)cc(SCC(=O)N2CCN(C)CC2)c2ccccc21,-3.8,-13.9,-2.9,14.7,13.1,-33.7,/,/
CCOc1cccc(-c2nn(-c3ccccc3)cc2/C=C(/C#N)C(=O)NCCCn2ccnc2)c1,-10.4,-0.2,-9.9,14.2,0.9,-2.1,/,/
Cc1ccc(C)c(C(=O)CCC(=O)NCc2ccc(Cl)cc2)c1,-7.5,-6.5,-5.2,-6.6,-2.2,2.0,/,/
CCCOc1ccc(C(=O)NNC(=S)NC(=O)CC)cc1,14.6,69.5,-3.2,66.4*,-8.4,-1.1,-0.3,82.7*
COC(=O)c1sc(N2C(=O)C(O)=C(C(=O)c3ccc(C)o3)C2c2cc(OC)ccc2OC)nc1C (centres undefined),-3.1,7.4,/,-15.5,19.4,0.8,/,/
S=c1[nH]nc(Cc2ccccc2)n1-c1ccc(Cl)cc1,4.5,58.0,-3.5,-0.7,0.8,-0.9,/,/
COCCC(=O)N1CCOCC1c1cc(C(=O)NCc2ccccc2)no1 (centres undefined),/,/,/,/,/,-3.2,/,/
CCC(=O)NC(=S)NNC(=O)c1ccc(NC(=O)c2ccccc2)cc1,-3.5,-15.8,0.3,70.7*,-9.7,3.3,12.5,91.2*
C[C@H](NC(=O)C1CCN(S(=O)(=O)c2ccccc2)CC1)C(=O)NCc1cccnc1,/,/,/,/,/,-3.9,/,/
CCn1c(=O)cc(SCC(=O)NCCCN2CCN(c3ccc(F)cc3)CC2)c2ccccc21,11.5,96.0*,-4.1,91.7*,-25.1,-76.9,0.3,?
COc1cccc2sc(N(CCCN(C)C)C(=O)c3sc4ccccc4c3Cl)nc12,-55.8,-17.1,-8.3,45.4*,12.2,-7.4,1.6,68.7*
CC(=O)Nc1ccccc1NS(=O)(=O)c1ccc(Cl)cc1,2.0,4.0,0.3,-2.9,-0.1,-0.5,/,/
N#C/C(=C/c1cn(-c2ccccc2)nc1-c1cccc(OCc2ccccc2)c1)C(=O)NCCCn1ccnc1,-7.8,-28.3,-7.2,48.1*,-13.1,1.2,-1.2,55.6*
O=C(CNCc1ccccn1)Nc1ccc([N+](=O)[O-])cc1C(=O)Nc1ccccc1F,-13.1,/,/,-11.5,-0.1,0.6,/,/
SMILES,PREPL inhibitor,ALR H2O2 inh,RBBP9 inhibitor,UBC13 inh,UBC9 SUMO inh,Rin1-Abl PPI inh,Casp3 counter,UBC13 confirm
S=c1nc[nH]c2c1[nH]c1ccccc12,4.5,97.9*,-3.9,82.3*,-4.3,i,4.3,103.1*
C[C@@H](O)C1NC(=O)[C@H](CCCCN)NC(=O)c2cc([N+](=O)[O-])cc(F)c2NCCCC[C@@H](C(N)=O)NC1=O (some centres undefined),20.1,-5.5,-7.2,95.8*,9.7,0.5,-0.4,100.9*
CSCCC(NC(=O)COc1ccccc1)C(=O)N1CCN(c2ccccc2O)CC1 (centres undefined),13.0,59.2,/,-7.3,/,-0.3,/,/
COc1ccc(OC)c(S(=O)(=O)N2CCC(C(=O)NCc3ccncc3)CC2)c1,-1.3,-29.0,/,6.3,-4.2,0.1,/,/
CC[C@H](CO)Nc1nc(Nc2cccc(Cl)c2)c2ncn(C(C)C)c2n1,15.4,5.5,/,76.7*,6.8,2.9,-1.9,66.6*
CSc1ccc(CN(C)CC(=O)NC(=O)NCCC2=CCCCC2)cc1,11.1,/,/,8.4,/,2.2,/,/
Cc1ncc(S(=O)(=O)c2ccc(Cl)cc2)c(N)n1,2.3,-2.4,/,45.0*,/,4.2,-1.4,49.1*
NC(Cc1ccc(F)cc1)c1csc(Nc2ccc(C(F)(F)F)cn2)n1 (centres undefined),/,/,/,/,/,2.1,/,/
Cc1ccc(CS(=O)(=O)c2ncc(Cl)c(C(=O)Nc3nnc(C(C)C)s3)n2)cc1,2.5,13.9,/,50.2*,14.0,0.5,0.6,63.2*
O=C(O)c1ccccc1NS(=O)(=O)c1ccc(N/N=C/c2ccc(O)c(O)c2)c([N+](=O)[O-])c1,/,/,/,/,/,-1.6,/,/
C#CCOCCOCCOCCNc1nc(N2CCN(C(=O)[C@H](CCCCN)n3cc([C@@H](N)CC(N)=O)nn3)CC2)nc(N2CCN(C(=O)[C@H](CCCCN)n3cc([C@@H](N)CC(N)=O)nn3)CC2)n1,11.9,9.2,/,108.4*,/,0.7,-2.2,111.0*
O=C1NC2(CCCCCC2)N=C1c1ccc(Br)cc1,-8.9,/,3.0,48.8*,6.4,0.1,-2.8,?
Cc1ccc2[nH]c(=O)c(NC(N)=S)nc2c1,16.6,/,-10.2,71.0*,-25.0,-3.8,-1.9,84.8*
CSc1ccc(CN2CCC(C)(Oc3cccc(F)c3)C2)cc1 (centres undefined),/,/,/,/,/,-4.1,/,/
O=C(CCc1ccccc1)N1CCN(c2ccccn2)CC1,-7.0,2.4,-4.4,-1.2,-18.4,-4.3,/,/
C[C@@H]1CN([C@@H](C)CO)C(=O)c2cc(Br)cnc2O[C@@H]1CN(C)C(=O)CN(C)C,/,/,/,/,/,0.9,/,/
CN(C)CCCN(C(=O)c1ccc(S(=O)(=O)N2CCCC2)cc1)c1nc2ccc(Br)cc2s1,7.9,-10.0,/,70.5*,5.8,-4.0,-5.5,97.4*
O=C(CCCCCn1c(=O)[nH]c2ccccc2c1=O)NCCCN1CCN(c2ccccc2F)CC1,3.1,8.0,-4.3,63.2*,-10.0,-1.8,-1.0,53.1*

# High-throughput results deposited in PubChem BioAssay by several laboratories.
